≈ marks a conversion by molar mass, not a printed value.
What was measured:
[1] = biological target: T1, DNA polymerase catalytic subunit (Human cytomegalovirus (strain AD169) (HHV-5) (Human herpesvirus 5), UniProt P08546); assay: Inhibition of HCMV DNA polymerase by scintillation proximity assay; parameters: species or system Human betaherpesvirus 5
T1 sequence (P08546 whole entry): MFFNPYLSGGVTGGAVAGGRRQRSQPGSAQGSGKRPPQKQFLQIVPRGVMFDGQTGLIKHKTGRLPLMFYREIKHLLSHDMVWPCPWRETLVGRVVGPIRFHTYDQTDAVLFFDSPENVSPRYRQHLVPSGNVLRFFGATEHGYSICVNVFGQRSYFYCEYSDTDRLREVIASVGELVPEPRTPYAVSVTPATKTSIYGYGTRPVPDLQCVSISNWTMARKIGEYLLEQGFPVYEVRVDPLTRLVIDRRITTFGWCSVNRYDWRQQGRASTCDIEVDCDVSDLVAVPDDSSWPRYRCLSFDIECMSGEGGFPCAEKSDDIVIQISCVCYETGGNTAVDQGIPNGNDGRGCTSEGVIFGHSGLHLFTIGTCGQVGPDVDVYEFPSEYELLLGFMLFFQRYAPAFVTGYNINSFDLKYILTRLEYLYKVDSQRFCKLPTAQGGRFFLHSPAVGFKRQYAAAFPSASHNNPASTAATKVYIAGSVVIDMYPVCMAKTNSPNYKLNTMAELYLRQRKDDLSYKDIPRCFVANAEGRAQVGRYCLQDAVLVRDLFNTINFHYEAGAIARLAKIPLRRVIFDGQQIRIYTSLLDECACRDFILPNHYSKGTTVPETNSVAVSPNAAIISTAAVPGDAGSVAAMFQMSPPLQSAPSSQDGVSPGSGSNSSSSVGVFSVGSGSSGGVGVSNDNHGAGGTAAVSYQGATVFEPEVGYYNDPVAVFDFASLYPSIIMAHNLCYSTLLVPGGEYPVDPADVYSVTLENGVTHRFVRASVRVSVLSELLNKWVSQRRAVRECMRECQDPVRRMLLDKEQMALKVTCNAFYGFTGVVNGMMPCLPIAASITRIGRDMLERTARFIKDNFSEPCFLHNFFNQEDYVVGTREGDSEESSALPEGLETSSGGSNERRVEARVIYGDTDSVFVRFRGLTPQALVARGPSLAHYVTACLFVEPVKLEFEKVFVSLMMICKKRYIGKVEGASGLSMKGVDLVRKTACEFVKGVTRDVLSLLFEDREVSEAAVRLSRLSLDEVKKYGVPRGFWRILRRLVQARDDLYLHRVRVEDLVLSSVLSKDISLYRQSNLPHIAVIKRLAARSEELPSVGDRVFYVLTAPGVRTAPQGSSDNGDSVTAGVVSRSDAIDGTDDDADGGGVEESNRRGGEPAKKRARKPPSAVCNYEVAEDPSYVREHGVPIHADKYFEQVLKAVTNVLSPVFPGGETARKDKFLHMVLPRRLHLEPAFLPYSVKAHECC
In short: (§1)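 Purified viral or human DNA polymerase; incorporation of 3H-labeled nucleotide into template-primer measured by scintillation proximity.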

Human betaherpesvirus 5 = assay: Antiviral activity against HCMV Davis in HFF cells by plaque reduction assay; assay type: functional, organism-based; conditions: Human betaherpesvirus 5, Davis
In short: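 Plaque reduction in human foreskin fibroblasts infected with Davis strain; values are means of at least two experiments, SD given.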

[2] = Inhibition of HSV1 DNA polymerase by scintillation proximity assay; parameters: species or system Human alphaherpesvirus 1; in short: as §1
[3] = Inhibition of VZV DNA polymerase by scintillation proximity assay; parameters: species or system Human alphaherpesvirus 3; in short: as §1
[4] = Aqueous solubility of the compound; assay type: physicochemical
[5] = Cytotoxicity against HFF cells after 3 days; assay type: cell-based; conditions: human
In short: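 Subconfluent replicating HFF monolayers exposed to compound for 3 days; viability scored by microscopic evaluation and quantitative neutral red dye uptake; CC50 from a single determination.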

[6] = Inhibition of human DNA polymerase delta by scintillation proximity assay; in short: as §1
[7] = Oral bioavailability in dog at 15 mg/kg; assay type: ADME, organism-based, Canis lupus familiaris; conditions: in vivo
[8] = Inhibition of human DNA polymerase gamma by scintillation proximity assay; in short: as §1
[9] = Inhibition of EBV DNA polymerase by T7 quick-coupled transcription-translation system; parameters: species or system human gammaherpesvirus 4
In short: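 EBV polymerase plus BMRF-1 in 50 mM Tris pH 8, 70 mM NH4SO4, 10 mM MgCl2, dCTP/dTTP/dGTP, 0.5 µCi 32P-dATP, 100 µg/mL activated calf thymus DNA; compound added before enzyme, 1% final DMSO; 30 min at 37 °C; TCA precipitation onto glass filters, incorporated 32P counted by scintillation.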

Human alphaherpesvirus 3 = assay: Antiviral activity against VZV Webster in HFF cells by plaque reduction assay; assay type: functional, organism-based; conditions: Human alphaherpesvirus 3, Webster
Human alphaherpesvirus 1 = assay: Antiviral activity against HSV1 KOS in Vero cells by plaque reduction assay; assay type: functional, organism-based; conditions: Human alphaherpesvirus 1, KOS
Human gammaherpesvirus 4 = assay: Antiviral activity against EBV in GG68 cells after 72 hrs; assay type: functional, organism-based; conditions: human gammaherpesvirus 4, GG68, 72 h
In short: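 GG68 cells induced into lytic replication with 40 ng/mL TPA plus 4 mM n-butyric acid; compound added at 0.5% final DMSO; 72 h at 37 °C, then cells lysed and DNA harvested.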

[10] = Inhibition of human DNA polymerase alpha by scintillation proximity assay; in short: as §1
[11] = Oral bioavailability in rat at 15 mg/kg; assay type: ADME, organism-based; conditions: in vivo

SMILES	IC50 [1] [µM]	IC50 (Human betaherpesvirus 5) [µM]	other results
CN(Cc1cc2c(=O)c(C(=O)NCc3ccc(Cl)cc3)cn(C)c2s1)CC(O)c1ccccc1 (centres undefined)	0.1	0.18	–
CCN(Cc1cc2c(=O)c(C(=O)NCc3ccc(Cl)cc3)cn(C)c2s1)CC(O)c1ccccc1 (centres undefined)	0.24	0.45	–
CC(C)N(Cc1cc2c(=O)c(C(=O)NCc3ccc(Cl)cc3)cn(C)c2s1)CC(O)c1ccccc1 (centres undefined)	2.04	1.6	–
CN(Cc1cc2c(=O)c(C(=O)NCc3ccc(Cl)cc3)cn(C)c2s1)C[C@@H](O)c1ccccc1	–	–	IC50 [2]: 0.4 µM; IC50 [3]: 0.2 µM
CN(Cc1cc2c(=O)c(C(=O)NCc3ccc(Cl)cc3)cn(C)c2s1)C[C@H](O)c1ccccc1	2.55	–	IC50 [2]: 10.5 µM; IC50 [3]: 5 µM
CN(Cc1cc2c(=O)c(C(=O)NCc3ccc(F)cc3)cn(C)c2s1)CC(O)c1ccc(F)cc1 (centres undefined)	0.22	0.2	–
CN(Cc1cc2c(=O)c(C(=O)NCc3cccc(Cl)c3)cn(C)c2s1)CC(O)c1ccc(F)cc1 (centres undefined)	0.203	0.25	–
CN(Cc1cc2c(=O)c(C(=O)NCc3cccc(Cl)c3)cn(C)c2s1)CC(O)c1ccccn1 (centres undefined)	0.086	0.09	solubility [4]: 9 µM (≈ 4.47 µg/mL)
CN(Cc1cc2c(=O)c(C(=O)NCc3cccc(Cl)c3)cn(C)c2s1)CC(O)c1cccnc1 (centres undefined)	0.16	0.06	–
CN(Cc1cc2c(=O)c(C(=O)NCc3ccc(Cl)cc3)cn(C)c2s1)CC(O)c1ccncc1 (centres undefined)	0.2	0.085	–
CN(Cc1cc2c(=O)c(C(=O)NCc3ccc(Cl)cc3)cn(C)c2s1)CC(O)c1ccco1 (centres undefined)	0.077	0.03	solubility [4]: 0.4 µM (≈ 0.194 µg/mL)
CN(Cc1cc2c(=O)c(C(=O)NCc3ccc(Cl)cc3)cn(C)c2s1)CC(O)c1ccc2ccccc2n1 (centres undefined)	0.065	0.04	–
CN(Cc1cc2c(=O)c(C(=O)NCc3ccc(Cl)cc3)cn(C)c2s1)CC(O)c1cccs1 (centres undefined)	0.175	0.25	–
CN(Cc1cc2c(=O)c(C(=O)NCc3ccc(Cl)cc3)cn(C)c2s1)CC(O)c1cccc(C#N)c1 (centres undefined)	0.066	0.1	–
CN(Cc1cc2c(=O)c(C(=O)NCc3ccc(Cl)cc3)cn(C)c2s1)CC(O)c1ccc(C#N)cc1 (centres undefined)	0.315	0.3	–
COc1cccc(C(O)CN(C)Cc2cc3c(=O)c(C(=O)NCc4ccc(Cl)cc4)cn(C)c3s2)c1 (centres undefined)	0.087	0.02	–
CN(Cc1cc2c(=O)c(C(=O)NCc3ccc(Cl)cc3)cn(C)c2s1)CC(O)c1nccs1 (centres undefined)	0.235	0.2	–

SMILES	IC50 [1] [µM]	IC50 (Human betaherpesvirus 5) [µM]	other results
CN(Cc1cc2c(=O)c(C(=O)NCc3ccc(Cl)cc3)cn(C)c2s1)CC(O)c1ncccn1 (centres undefined)	0.1	0.1	–
CN(Cc1cc2c(=O)c(C(=O)NCc3ccc(Cl)cc3)cn(C)c2s1)CC(O)c1cnccn1 (centres undefined)	0.085	0.065	solubility [4]: 72 µM (≈ 35.9 µg/mL)
CC(C)C(O)CN(C)Cc1cc2c(=O)c(C(=O)NCc3ccc(Cl)cc3)cn(C)c2s1 (centres undefined)	17.5	> 5	–
C[C@H](O)CN(C)Cc1cc2c(=O)c(C(=O)NCc3ccc(Cl)cc3)cn(C)c2s1	0.035	–	–
CN(Cc1cc2c(=O)c(C(=O)NCc3cccc(Cl)c3)cn(C)c2s1)C[C@@H](O)c1ccccn1	0.061	0.1	CC50 at 72 h [5]: > 100 µM; IC50 [6]: > 40 µM; bioavailability [7]: 76%; IC50 [8]: > 40 µM; IC50 [9]: 0.07 µM; IC50 (Human alphaherpesvirus 3): 0.002 µM; IC50 (Human alphaherpesvirus 1): 3 µM; IC50 (Human gammaherpesvirus 4): 0.2 µM; IC50 [2]: 0.076 µM; IC50 [3]: 0.021 µM; IC50 [10]: > 40 µM; bioavailability [11]: 45%
Cn1cc(C(=O)NCc2ccc(Cl)cc2)c(=O)c2cc(CNCC(O)c3ccccc3)sc21 (centres undefined)	8.4	> 5	–
CN(Cc1cc2c(=O)c(C(=O)NCc3ccc(Cl)cc3)cn(C)c2s1)C[C@@H](O)c1cnccn1	0.037	0.015	CC50 at 72 h [5]: > 100 µM; IC50 [6]: > 40 µM; bioavailability [7]: 66%; IC50 [8]: > 40 µM; IC50 (Human alphaherpesvirus 3): 0.007 µM; IC50 (Human alphaherpesvirus 1): 1.6 µM; IC50 [2]: 0.076 µM; IC50 [3]: 0.019 µM; IC50 [10]: > 40 µM; bioavailability [11]: 21%
Cn1cc(C(=O)NCc2ccc(Cl)cc2)c(=O)c2cc(CN(CCO)CC(O)c3ccccc3)sc21 (centres undefined)	1.58	0.4	–
Cn1cc(C(=O)NCc2ccc(Cl)cc2)c(=O)c2cc(CN(CC(O)c3ccccc3)C3CC3)sc21 (centres undefined)	8.9	> 5	–
CN(Cc1cc2c(=O)c(C(=O)NCc3ccc(Cl)cc3)cn(C)c2s1)CC(O)c1ccoc1 (centres undefined)	0.25	0.4	–
CN(Cc1cc2c(=O)c(C(=O)NCc3ccc(Cl)cc3)cn(C)c2s1)CC(O)c1cc2ccccc2o1 (centres undefined)	0.012	0.15	–
CC(O)CN(C)Cc1cc2c(=O)c(C(=O)NCc3ccc(Cl)cc3)cn(C)c2s1 (centres undefined)	3.53	1.5	–
CN(Cc1cc2c(=O)c(C(=O)NCc3ccc(Cl)cc3)cn(C)c2s1)CC(O)c1ccc(O)cc1 (centres undefined)	0.1	0.057	–
Nc1nc2c(ncn2COCCO)c(=O)[nH]1 [ACYCLOVIR]	–	–	CC50 at 72 h [5]: > 100 µM; IC50 (Human gammaherpesvirus 4): 6.9 µM
O=C(O)P(=O)(O)O [FOSCARNET]	–	–	IC50 [8]: < 0.28 µM
Nc1nc(O)c2ncn(COC(CO)CO)c2n1 [GANCICLOVIR]	–	–	CC50 at 72 h [5]: > 100 µM

Source: ChEMBL document CHEMBL1139940, “2-Aryl-2-hydroxyethylamine substituted 4-oxo-4,7-dihydrothieno[2,3-b]pyridines as broad-spectrum inhibitors of human herpesvirus polymerases” (Bioorg Med Chem Lett, 2007)
